Results gathered from unrelated publications.
Lines come from different studies, so protocols differ.
Target: NUAK family SNF1-like kinase 2 (NUAK2, Homo sapiens, UniProt Q9H093)
Residues used in one study (Q9H093 1-628): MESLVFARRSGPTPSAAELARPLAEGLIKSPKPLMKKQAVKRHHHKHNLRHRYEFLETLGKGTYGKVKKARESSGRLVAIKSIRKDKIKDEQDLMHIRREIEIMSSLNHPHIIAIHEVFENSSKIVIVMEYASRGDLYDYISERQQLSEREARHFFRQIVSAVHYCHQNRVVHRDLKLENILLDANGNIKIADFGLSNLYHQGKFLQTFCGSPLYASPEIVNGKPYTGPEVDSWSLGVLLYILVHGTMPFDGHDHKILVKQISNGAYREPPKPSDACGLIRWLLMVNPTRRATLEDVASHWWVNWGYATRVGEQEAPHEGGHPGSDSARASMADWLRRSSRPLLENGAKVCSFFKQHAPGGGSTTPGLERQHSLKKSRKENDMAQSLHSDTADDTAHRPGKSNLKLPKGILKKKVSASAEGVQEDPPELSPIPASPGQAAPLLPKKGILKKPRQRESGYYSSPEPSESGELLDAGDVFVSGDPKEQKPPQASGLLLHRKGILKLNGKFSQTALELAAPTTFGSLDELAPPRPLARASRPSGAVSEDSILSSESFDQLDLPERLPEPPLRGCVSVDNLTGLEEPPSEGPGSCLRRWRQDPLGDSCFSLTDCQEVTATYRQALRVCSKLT

For `CC(C)(C)c1ccc(-c2nc(CBr)nn2-c2cccc(O)c2)cc1`, the remaining binding was 74% (cell-free assay; competition with immobilised ligand; 10 µM).
`CN(C)c1ncc(F)c(-c2cnn3ncccc23)n1` gave a remaining binding of 80% (binding; 1 µM).
With `CCCCN(CCCC)C(=O)CN1C[C@@H](c2cc(OC)c3c(c2)OCO3)[C@H](C(=O)O)[C@H]1CC(C)(C)CCC` the remaining binding was 100% (cell-free assay; competition with immobilised ligand; 1 µM).
With `FC(F)(F)Oc1cccc(-c2cnc3ccc(-c4ccncc4)nn23)c1` the remaining binding was 37% (binding; competition with immobilised ligand; 5 µM).
The remaining binding of `Nc1ncc2c(n1)-c1c([nH]c3ccc(C#CC4CC4)cc13)CCCC2` is reported as 92% (binding; competition with immobilised ligand; 1 µM).
The remaining binding of `O=C(NCCCN1CCOCC1)c1ccc(Nc2nccc(-c3cc4ccccc4s3)n2)cc1` is reported as 26% (binding; competition with immobilised ligand; 1 µM).
With `CN(CCCC(F)(F)F)c1nccc(-c2cnn3ncccc23)n1` the remaining binding was 92% (binding; 1 µM).
The remaining binding of `Cn1cc(Cl)c2c(Oc3c(F)cc(Nc4cc(Cl)nc(N)n4)cc3F)ccnc21` is reported as 85% (cell-free assay; competition with immobilised ligand; 0.1 µM).
`CC1CCCN1c1nccc(-c2cnn3ncccc23)n1` (stereo not shown) gave a remaining binding of 85% (binding; 1 µM).
The remaining binding of `CO[C@@H](C)c1c(Nc2ccc([C@@H](N(C)C(=O)C3CCS(=O)(=O)CC3)C(F)(F)F)cc2)cnc2cc(Cl)nn12` is reported as 100% (cell-free assay; competition with immobilised ligand; 1 µM).
For `c1cncc(-c2cccc(Nc3nccc(NC4CCCCC4)n3)c2)c1`, the remaining binding was 17% (binding; competition with immobilised ligand; 10 µM).
`O=C(NCC1CCOCC1)c1n[nH]cc1NC(=O)c1c(F)cccc1F` gave a remaining binding of 70% (binding; competition with immobilised ligand; 1 µM).
`N[C@@H]1CCN(c2nccc(-c3cnn4ncccc34)n2)C1` gave a remaining binding of 100% (binding; 1 µM).
`C[C@H](NC(=O)c1cnc2n1[C@](C)(Cc1ccc(C#N)cc1)C(=O)N2c1cc(Cl)c(F)c(Cl)c1)C(=O)NC1(c2ccccn2)CC1` has a remaining binding of 100% (cell-free assay; competition with immobilised ligand; 1 µM).
The remaining binding of `COc1ncc2cc3ccccc3nc2c1C#N` is reported as 100% (cell-free assay; competition with immobilised ligand; 5 µM).
`O=C(O)[C@H]1[C@H](Cn2nnc3ccccc3c2=O)CC[C@@H]1C(=O)c1ccc(OCCC2CCOCC2)cc1` has a remaining binding of 100% (cell-free assay; competition with immobilised ligand; 1 µM).
`C[C@@H]1CN(c2ccc3ncc(-c4ccc5[nH]nc(C6CC6)c5c4)n3n2)C[C@H](C)O1` gave a remaining binding of 58% (binding; competition with immobilised ligand; 0.5 µM).
`O=C(c1ccc(Nc2nccc(-c3cc4ccccc4s3)n2)cc1)N1CCC(N2CCCC2)CC1` gave a remaining binding of 7.6% (binding; competition with immobilised ligand; 1 µM).
For `COc1cnc(Nc2cccc(S(N)(=O)=O)c2)nc1N1CCN(c2ccccc2)CC1`, the remaining binding was 62% (binding; competition with immobilised ligand; 1 µM).
`C[C@H]1CCN(c2nccc(-c3cnn4ncccc34)n2)C1` gave a remaining binding of 79% (binding; 1 µM).
`O=C(c1ccc(Nc2ncc(Cl)c(-c3cc4ccccc4s3)n2)cc1)N1CCC(N2CCCC2)CC1` gave a remaining binding of 0.8% (binding; competition with immobilised ligand; 1 µM).
For `O=C(N1CCS(=O)(=O)CC1)N1C[C@H](c2ccc(OC(F)(F)F)cc2)C[C@H](c2nc(C3CC3)no2)C1`, the remaining binding was 100% (cell-free assay; competition with immobilised ligand; 1 µM).
